Experimental findings from the array DNA melting data of Ke et al. (doi:10.1101/2024.01.08.574731) are described below.

Data set [1] in a line: folding enthalpy; higher = less favourable; fluorescence melt of hairpins on a sequencing array, two-state fit. The note with it: sodium 0.088 M. Put shortly:
(§1)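 Melting temperature and folding enthalpy were derived from bootstrapped two-state fits. The fitted temperatures were raised by 9.35 °C to agree with UV melts, and four replicates were combined by inverse variance. The underlying data were Cy3 fluorescence images of library hairpins, with annealed Cy3 and quencher oligos, on a sequenced MiSeq flow cell in 50 mM Na-HEPES pH 8.0, 25 mM NaCl, taken in 2.5 °C steps up to 60 °C, normalised to pre-quench Cy3 and to control constructs.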

Data set [2] in a line: melting temperature; fluorescence melt of hairpins on a sequencing array, two-state fit, raised by 9.35 °C to match UV melts. The note with it: sodium 0.088 M. Put shortly: as §1

As to GGCGTCGAAAGACGTGCC ((((((....)))..))), the folding enthalpy in data set [1] was -12 kcal/mol. In addition, in data set [2], the Tm is 51.1 °C.
For the sequence GGAACGCGAAAGCGTCC (((.(((....)))))), the folding enthalpy in data set [1] is -13.4 kcal/mol. For the same sequence, the Tm in data set [2] was found to be 53.8 °C.
The matching figures for GATCACTTCAGTGATC ((((((....)))))): -46.6 kcal/mol and 63.9 °C.
The matching figures for GGGAGCTCGAAAGAGCCC (((..(((....)))))): -11.2 kcal/mol and 57.2 °C.
The matching figures for GATCGTTACAACGATC ((((((....)))))): -39 kcal/mol and 57.3 °C.
Take AGCCAGAAATGGCT (((((....))))): the folding enthalpy in data set [1] was -19.1 kcal/mol. The Tm in data set [2] is 54.4 °C.
For the sequence GGTACACCGAAAGGTACC (((..(((....)))))), the folding enthalpy in data set [1] is -20.5 kcal/mol. Moreover, in data set [2], the Tm stood at 41.1 °C.
For the sequence CGGGTACGGAAACGTCCG (((..(((....)))))), the folding enthalpy in data set [1] was -20 kcal/mol. The Tm in data set [2] amounted to 40 °C.
The matching figures for GACAGCGGAAACGCTATC ((.((((....)))).)): -14 kcal/mol and 36.7 °C.
Turning to GATCACATAGTGATC ((((((...)))))), the folding enthalpy in data set [1] was -40 kcal/mol. In addition, in data set [2], the Tm is 62.4 °C.
For the sequence GATACGAAAGTATC (((((....))))), the folding enthalpy in data set [1] was -32.2 kcal/mol. Also, the Tm in data set [2] amounted to 56.6 °C.
For GCGCTGACGAAAGTCCGC (((..(((....)))))), in that order: -25.1 kcal/mol and 51 °C.
For GATCGCACTGGCGATC ((((((....)))))), in that order: -34 kcal/mol and 68.2 °C.
For GACACAGGAAACTGTGTC (((((((....))))))), in that order: -47.9 kcal/mol and 62.5 °C.
For the sequence GGGGTCGGAAACGACTCC ((.((((....)))).)), the folding enthalpy in data set [1] is -34.4 kcal/mol. In addition, in data set [2], the Tm amounted to 59.5 °C.
For GATCGACTACTCGATC ((((((....)))))), in that order: -36.5 kcal/mol and 50.7 °C.
GGCCAACGAAAGTTTGCC (((.(((....))).))): the folding enthalpy in data set [1] is -45.6 kcal/mol. Moreover, the Tm in data set [2] came to 50.7 °C.
The matching figures for GTGGCCGAAAGGCTCAC ((((((....))).))): -16.2 kcal/mol and 54.9 °C.
The matching figures for GACAGAACGAAAGTTGTC (((..(((....)))))): -28.2 kcal/mol and 36.8 °C.
For GCTGAGCGAAAGCCCAGC ((((.((....)).)))), in that order: -47.6 kcal/mol and 63.9 °C.
With GCTTATGCGAAAGCAAGC (((..(((....)))))), the folding enthalpy in data set [1] is -16.6 kcal/mol. In data set [2], the Tm was found to be 42.4 °C.
The matching figures for GGGTTCGAAAGAAGACCC ((((((....)))..))): -21.2 kcal/mol and 41.8 °C.
For the sequence GGCCCCACGAAAGTGGCC (((..(((....)))))), in data set [1], the folding enthalpy is -11.8 kcal/mol. In addition, the Tm in data set [2] is 44.7 °C.
Consider GGCAGCCGAAAGGCCGCC (((.(((....))).))), for which the folding enthalpy in data set [1] is -22.3 kcal/mol. For the same sequence, in data set [2], the Tm was determined as 66.9 °C.
Take GCTGTGGGAAACCGTAGC (((..((....))..))): the folding enthalpy in data set [1] was -18.5 kcal/mol. In data set [2], the Tm was determined as 34.4 °C.
Turning to GACGAGGGAAACCTCGCC (.(((((....))))).), the folding enthalpy in data set [1] is -14.3 kcal/mol. Moreover, the Tm in data set [2] came to 52.3 °C.
The matching figures for GCGAACCGAAAGGTCGC (((.(((....)))))): -31.8 kcal/mol and 67.5 °C.
Regarding GAGGACCGAAAGGTGCTC (((.(((....))).))), in data set [1], the folding enthalpy is -32.2 kcal/mol. Also, the Tm in data set [2] is 60.4 °C.
With GCAACGCGAAAGCGGCGC ((..(((....)))..)), the folding enthalpy in data set [1] is -26.6 kcal/mol. Further, in data set [2], the Tm came to 66.7 °C.
The matching figures for GATCGGCAGGCCGATC ((((((....)))))): -34.9 kcal/mol and 66.8 °C.
For GCGATACTCGC ((((...)))), in that order: -22.8 kcal/mol and 49.3 °C.
Turning to GGGTTAGGAAACCAACCC (((((.(....).))))), the folding enthalpy in data set [1] is -33.9 kcal/mol. For the same sequence, the Tm in data set [2] is 45.6 °C.
For GAGCCCGAAAGGGCACTC ((((((....)))..))), in that order: -11 kcal/mol and 62.2 °C.
The matching figures for GCATCGCGAAAGCGGCGC ((..(((....)))..)): -21.2 kcal/mol and 57.3 °C.
For GCGGTACCGAAAGGTCGC (((..(((....)))))), in data set [1], the folding enthalpy is -26.3 kcal/mol. Besides, the Tm in data set [2] was 55.4 °C.
As to GGGGAACGAAAGTTTCCC (((.(((....))).))), the folding enthalpy in data set [1] is -36.8 kcal/mol. Also, the Tm in data set [2] amounted to 61.1 °C.
The matching figures for GGTTCCGAAAGGAGAACC ((((((....)))..))): -24.5 kcal/mol and 45.1 °C.
Turning to GATCAATTAATTGATC ((((((....)))))), the folding enthalpy in data set [1] is -42 kcal/mol. Also, the Tm in data set [2] stood at 48.8 °C.
The matching figures for GGCAGAGGAAACTCTACC ((.((((....)))).)): -23.8 kcal/mol and 38.3 °C.
The matching figures for GCGTTCTTACGC ((((....)))): -27 kcal/mol and 52.8 °C.
For GCCCTGCGAAAGCAGGC (((.(((....)))))), in that order: -8.08 kcal/mol and 65.1 °C.
GATCGATGATTCGATC ((((((....)))))): in data set [1], the folding enthalpy was -36.4 kcal/mol. In addition, the Tm in data set [2] amounted to 53.2 °C.
For GATCGAGAATTCGATC ((((((....)))))), in that order: -39.7 kcal/mol and 57.4 °C.
The matching figures for GCTAAGGGAAACTTTAGC (((((.(....).))))): -21.1 kcal/mol and 37.9 °C.
For GCCGTCGAAAGACACGGC ((((((....)))..))), in that order: -27.5 kcal/mol and 54.6 °C.
Consider GCCTTCGAAAGAACAGGC ((((((....)))..))), for which, in data set [1], the folding enthalpy is -26.7 kcal/mol. For the same sequence, the Tm in data set [2] turned out to be 40.9 °C.
Take GTTACTGGAAACAGTGAC ((.((((....)))).)): the folding enthalpy in data set [1] is -27.6 kcal/mol. In data set [2], the Tm was determined as 44.9 °C.
On to GCCTGGGGAAACCTAGGC ((((.((....)).)))), for which the folding enthalpy in data set [1] is -31.5 kcal/mol. For the same sequence, in data set [2], the Tm amounted to 54.4 °C.
Turning to CAGTTGAAAAACTG (((((....))))), the folding enthalpy in data set [1] is -20.9 kcal/mol. Also, the Tm in data set [2] was determined as 44.7 °C.
For GGCGACCGAAAGGTGCC (((.(((....)))))), in that order: -20.9 kcal/mol and 63.5 °C.
Turning to GGATCAGGAAACCGATCC (((((.(....).))))), the folding enthalpy in data set [1] is -39 kcal/mol. For the same sequence, the Tm in data set [2] worked out at 46.4 °C.
Turning to GCGATCGAAAGATTCCGC ((((((....)))..))), the folding enthalpy in data set [1] was -23.8 kcal/mol. In data set [2], the Tm was determined as 33.7 °C.
With GTGAGCGGAAACGTTCGC (.((.((....)).)).), in data set [1], the folding enthalpy was -27.8 kcal/mol. Besides, in data set [2], the Tm amounted to 43.9 °C.
In the case of GAGCGTGGAAACGTGCTC ((((..(....)..)))), in data set [1], the folding enthalpy was -19.3 kcal/mol. Also, the Tm in data set [2] was 47.6 °C.
As to CGTCCGGAAACGGCTACG ((((((....)))..))), the folding enthalpy in data set [1] was -12.6 kcal/mol. Moreover, the Tm in data set [2] was 34 °C.
GATCTAAGCATAGATC ((((((....)))))): the folding enthalpy in data set [1] is -32.2 kcal/mol. The Tm in data set [2] worked out at 40.3 °C.
For GACTGTGGAAACACAATC ((.((((....)))).)), in that order: -15.5 kcal/mol and 31.6 °C.
Take CGTCACGGAAACGTCACG (((.(((....))).))): in data set [1], the folding enthalpy is -19.8 kcal/mol. Besides, the Tm in data set [2] was determined as 39.3 °C.
Take GATCAGGCTTCTGATC ((((((....)))))): the folding enthalpy in data set [1] is -37.1 kcal/mol. In addition, the Tm in data set [2] was found to be 50.3 °C.
The matching figures for GTTGCGTCGAAAGACAAC (((..(((....)))))): -13.8 kcal/mol and 30.3 °C.
For GCAGAGCGAAAGCGCGGC ((.(.((....)).).)), in that order: -20.9 kcal/mol and 60.1 °C.
On to GGTAAACGAAAGTTCACC (((.(((....))).))), for which, in data set [1], the folding enthalpy is -28.6 kcal/mol. The Tm in data set [2] stood at 40.4 °C.
In the case of GTGATGAAAATCAC (((((....))))), the folding enthalpy in data set [1] was -22.8 kcal/mol. In addition, in data set [2], the Tm is 49.6 °C.
Turning to GATCGTACCTACGATC ((((((....)))))), in data set [1], the folding enthalpy is -50.5 kcal/mol. The Tm in data set [2] was found to be 55.6 °C.
The matching figures for GATCGCCTGAGCGATC ((((((....)))))): -29.1 kcal/mol and 68.7 °C.
In the case of GCAACGCGAAAGCGCTGC (((.(((....))).))), the folding enthalpy in data set [1] is -37.9 kcal/mol. In data set [2], the Tm came to 57.8 °C.
For GCTAAGCGAAAGCATGGC ((.(.((....)).).)), in data set [1], the folding enthalpy was -20.1 kcal/mol. Moreover, the Tm in data set [2] was determined as 39.7 °C.
As to GAATGGGGAAACCTGTTC (((..((....))..))), the folding enthalpy in data set [1] is -13.1 kcal/mol. For the same sequence, the Tm in data set [2] amounted to 29.9 °C.
The matching figures for GCAATACCGAAAGGTTGC (((..(((....)))))): -21.6 kcal/mol and 45.5 °C.
Consider AATCCGAAAGGATT (((((....))))), for which, in data set [1], the folding enthalpy is -17.8 kcal/mol. Besides, the Tm in data set [2] amounted to 52 °C.
The matching figures for GAGTTCCGAAAGGATCTC (((.(((....))).))): -29.3 kcal/mol and 47.3 °C.
GCTTTGCGAAAGCATCGC ((..(((....)))..)): in data set [1], the folding enthalpy was -13.7 kcal/mol. Besides, in data set [2], the Tm worked out at 48.7 °C.
For GCCAACGAAAGTTAAGGC ((((((....)))..))), in that order: -25.6 kcal/mol and 45.8 °C.
For GACTGACGAAAGTCCGTC (((.(((....))).))), in that order: -29.4 kcal/mol and 49.2 °C.
